We go through four molecules from ChEMBL document CHEMBL1151773, “Synthesis and biological evaluation of amide derivatives of (5,6-dimethoxy-2,3-dihydro-1H-inden-1-yl)acetic acid as anti-inflammatory agents with reduced gastrointestinal ulcerogenecity” (Eur J Med Chem, 2008).

Data set [1] has as its system Rattus norvegicus. Nature of the data set: Gastrointestinal toxicity in Wistar rat assessed as ulcer index at 100 mg/kg, po after 6 hrs. It counts as organism-based. Conditions: in vivo. Further details: dose 100 mg/kg, route oral. The method, boiled down:
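Female Wistar rats, 175±25 g, fasted 24 h, dosed orally once; sacrificed 6 h later by cervical dislocation. Stomach opened along greater curvature, saline-washed, mucosa inspected with a hand lens. Lesions graded I (edema/hyperemia/petechiae), II (hemorrhagic lesions with small erosions), III (deep ulcers); UI = nI + 2nII + 3nIII. Mean ± SEM, n = 6.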

Data set [2] relates to Rattus norvegicus. Put plainly: Antipyretic activity in Wistar rat assessed as change in LPS-induced rectal temperature at 100 mg/kg, po administered 30 mins before LPS challenge after 7 hrs. It counts as functional. The method, boiled down:
(§1)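 Adult female Wistar rats, 170±20 g, fasted 24 h, dosed orally at 09:00; 30 min later E. coli 0111:B4 phenol-extracted LPS in apyrogenic saline given i.p. Rectal temperature by telethermometer probe just before and 1–7 h hourly after LPS; temperature index calculated from these readings. n = 6.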

Data set [3] has as its system Rattus norvegicus. Put plainly: Antipyretic activity in Wistar rat assessed as change in LPS-induced rectal temperature at 100 mg/kg, po administered 30 mins before LPS challenge after 6 hrs. It counts as functional. In a few lines: as §1
Data set [4] concerns Rattus norvegicus. Put plainly: Antipyretic activity in Wistar rat assessed as change in LPS-induced rectal temperature at 100 mg/kg, po administered 30 mins before LPS challenge after 5 hrs. It counts as functional. The method, boiled down:
as §1

The subject of data set [5] is Rattus norvegicus. Put plainly: Antipyretic activity in Wistar rat assessed as change in LPS-induced rectal temperature at 100 mg/kg, po administered 30 mins before LPS challenge after 4 hrs. Type of data set: functional. In a few lines:
as §1

In data set [6] the test system is Rattus norvegicus. Nature of the data set: Antipyretic activity in Wistar rat assessed as change in LPS-induced rectal temperature at 100 mg/kg, po administered 30 mins before LPS challenge after 2 hrs. It counts as functional. In a few lines:
as §1

For data set [7], the system named is Rattus norvegicus. Put plainly: Antipyretic activity in Wistar rat assessed as change in LPS-induced rectal temperature at 100 mg/kg, po administered 30 mins before LPS challenge after 3 hrs. It counts as functional. In a few lines: as §1
Data set [8] has as its system Rattus norvegicus. Put plainly: Antipyretic activity in Wistar rat assessed as change in LPS-induced rectal temperature at 100 mg/kg, po administered 30 mins before LPS challenge after 1 hr. Type of data set: functional. The method, boiled down: as §1
Data set [9] deals with Mus musculus. Nature of the data set: Analgesic activity in Swiss albino mouse assessed as inhibition of acetic acid-induced writhing at 100 mg/kg, po administered 60 mins before acetic acid challenge after 5 to 15 mins relative to control. Type of data set: functional. The method, boiled down: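 Female Swiss albino mice, 20±5 g, fasted overnight with free water access, dosed orally; 1 h later injected i.p. with 1% v/v acetic acid at 0.1 ml/10 g. Writhes (full hind-limb extension) counted for 15 min, starting 5 min after injection; only animals giving 20 or more writhes used. % inhibition = 100(1−Wt/Wc) vs control group mean; six animals per group.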
In general terms: An intraperitoneal irritant provokes the stretching counted in writhing tests.

The test system of data set [10] is Rattus norvegicus. Put plainly: Antiinflammatory activity in Wistar rat assessed as inhibition of carrageenan-induced hind paw edema volume at 100 mg/kg, po administered 60 mins before carrageenan challenge after 24 hrs relative to control. It counts as functional.
The test system of data set [11] is Rattus norvegicus. Nature of the data set: Antiinflammatory activity in Wistar rat assessed as inhibition of carrageenan-induced hind paw edema volume at 100 mg/kg, po administered 60 mins before carrageenan challenge after 6 hrs relative to control. It counts as functional.
In data set [12] the test system is Rattus norvegicus. Nature of the data set: Antiinflammatory activity in Wistar rat assessed as inhibition of carrageenan-induced hind paw edema volume at 100 mg/kg, po administered 60 mins before carrageenan challenge after 4 hrs relative to control. Type of data set: functional. (In general: The carrageenan paw model is a standard test of acute inflammation.)

The test system of data set [13] is Rattus norvegicus. Nature of the data set: Antiinflammatory activity in Wistar rat assessed as inhibition of carrageenan-induced hind paw edema volume at 100 mg/kg, po administered 60 mins before carrageenan challenge after 3 hrs relative to control. It counts as functional.
In data set [14] the test system is Rattus norvegicus. Put plainly: Antiinflammatory activity in Wistar rat assessed as inhibition of carrageenan-induced hind paw edema volume at 100 mg/kg, po administered 60 mins before carrageenan challenge after 1 hr relative to control. It counts as functional.
Data set [15] relates to Rattus norvegicus. Put plainly: Antiinflammatory activity in Wistar rat assessed as inhibition of carrageenan-induced hind paw edema volume at 100 mg/kg, po administered 60 mins before carrageenan challenge after 2 hrs relative to control. It counts as functional.
The test system of data set [16] is Rattus norvegicus. Nature of the data set: Antiarthritic activity in Freund's complete adjuvant challenged Albino rat model assessed as change in body weight at 100 mg/kg, po administered for 14 days daily once starting a day before adjuvant challenge. It counts as functional. Conditions: 336 h, read-out: INH.
In data set [17] the test system is Rattus norvegicus. Put plainly: Antiarthritic activity in Albino rat assessed as inhibition of Freund's complete adjuvant-induced paw volume at 100 mg/kg, po administered for 14 days daily once starting a day before adjuvant challenge measured on day 13. Type of data set: functional. The method, boiled down: (§2)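 Female albino rats, 160±10 g, six per group, dosed orally once daily for 14 days starting the day before 0.1 ml Freund's complete adjuvant into the right hind paw subplantar surface. Both hind paw volumes, measured up to a mark at the lateral malleolus, taken before and daily after adjuvant.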

Data set [18] relates to Rattus norvegicus. Put plainly: Antiarthritic activity in Albino rat assessed as inhibition of Freund's complete adjuvant-induced paw volume at 100 mg/kg, po administered for 14 days daily once starting a day before adjuvant challenge measured on day 8. Type of data set: functional. The method, boiled down:
as §2

Data set [19] concerns Rattus norvegicus. Put plainly: Antiarthritic activity in Albino rat assessed as inhibition of Freund's complete adjuvant-induced paw volume at 100 mg/kg, po administered for 14 days daily once starting a day before adjuvant challenge measured on day 3. It counts as functional. In a few lines:
as §2

Data set [20] concerns Rattus norvegicus. Nature of the data set: Gastrointestinal toxicity in Wistar rat assessed as ulcer index at 100 mg/kg, po after 14 days. Type of data set: organism-based. Further details: dose 100 mg/kg, route oral. Conditions: in vivo, 336 h. The method, boiled down: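 Gastric mucosa examined for ulceration at post-mortem of female albino rats sacrificed at the end of the 14-day once-daily oral dosing in the Freund's adjuvant arthritis study; ulcer index scored per animal. Mean ± SEM, n = 6.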

Data set [21] deals with Rattus norvegicus. Put plainly: Antiinflammatory activity in po dosed Wistar rat assessed as inhibition of carrageenan-induced hind paw edema volume administered 60 mins before carrageenan challenge. Type of data set: functional.
The subject of data set [22] is Rattus norvegicus. Put plainly: Toxicity in Wistar rat assessed as mortality at up to 1000 mg/kg, po after 24 hrs. It counts as organism-based. Conditions: in vivo. Also on record: dose 1000 mg/kg, route oral.
Data set [23] relates to Rattus norvegicus. Nature of the data set: Antiinflammatory activity in […] 50 mg/kg, ip pretreated Wistar rat assessed as inhibition of carrageenan-induced hind paw edema volume at 100 mg/kg, po administered 60 mins before carrageenan challenge measured after 3 hrs. Type of data set: functional. The method, boiled down: (§3)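 Rats pretreated with SKF-525A 50 mg/kg i.p.; 1 h later oral dose at 100 mg/kg. 1 h after dosing, 0.1 ml of 1% carrageenan given subplantar into the right hind paw.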

Data set [24] has as its system Rattus norvegicus. Nature of the data set: Antiinflammatory activity in […] 50 mg/kg, ip pretreated Wistar rat assessed as inhibition carrageenan-induced hind paw edema volume at 100 mg/kg, po administered 60 mins before carrageenan challenge measured after 2 hrs. Type of data set: functional. The method, boiled down: as §3
The subject of data set [25] is Rattus norvegicus. Nature of the data set: Antiinflammatory activity in […] 50 mg/kg, ip pretreated Wistar rat assessed as inhibition carrageenan-induced hind paw edema volume at 100 mg/kg, po administered 60 mins before carrageenan challenge measured after 1 hr. Type of data set: functional. The method, boiled down: as §3
For data set [26], the system named is Rattus norvegicus. Nature of the data set: Antiinflammatory activity in […] 50 mg/kg, ip pretreated Wistar rat assessed as inhibition of carrageenan-induced hind paw edema volume at 100 mg/kg, po administered 60 mins before carrageenan challenge measured after 4 hrs. Type of data set: functional. In a few lines:
as §3

The subject of data set [27] is Rattus norvegicus. Put plainly: Antiinflammatory activity in […] 50 mg/kg, ip pretreated Wistar rat assessed as inhibition of carrageenan-induced hind paw edema volume at 100 mg/kg, po administered 60 mins before carrageenan challenge measured after 6 hrs. Type of data set: functional. The method, boiled down:
as §3

Data set [28] concerns Rattus norvegicus. Put plainly: Antiinflammatory activity in […] 50 mg/kg, ip pretreated Wistar rat assessed as inhibition of carrageenan-induced hind paw edema volume at 100 mg/kg, po administered 60 mins before carrageenan challenge measured after 24 hrs. Type of data set: functional. The method, boiled down: as §3

For `COc1cc2c(cc1OC)C(CC(=O)NC(C)C)CC2` (centres undefined), the UI in [1] was found to be 0. In addition, the Activity was 0.59 °C in data set [2]; 0.55 °C in data set [3]; 0.43 °C in data set [4]; 0.19 °C in data set [5]; -1.51 °C in [6]; -0.39 °C in [7]. Further, the Activity in data set [8] is -0.41 °C. Besides, the inhibition in vivo at 100 mg/kg in data set [9] was 29.3%; in data set [10] it was 30%; in data set [11], 37%; in data set [12], 39.1%; in [13], 30.4%; in [14] it was 31.2%. Also, the inhibition in vivo at 100 mg/kg in [15] is 37%.
As for `COc1cc2c(cc1OC)C(CC(=O)N1CCNCC1)CC2` (centres undefined), in data set [1], the UI worked out at 0. Moreover, the inhibition in vivo at 100 mg/kg is 3.11 g in [16]; 2.35% in [17]; 28.8% in data set [18]; 35.3% in data set [19]; 68.8% in data set [9]; 65% in data set [10]. Also, the inhibition in vivo at 100 mg/kg in data set [11] came to 33.3%; in data set [12] it was 40.6%; in data set [13], 42%; in data set [14] it was 62.5%; in data set [15] it was 44%. Further, the Activity in data set [2] is 0.16 °C; in [3], 0.19 °C; in [4], 0.11 °C; in data set [5], -0.18 °C; in data set [6] it was -1.23 °C; in data set [7], -0.85 °C. Moreover, the Activity in [8] is -0.45 °C.
Turning to `COc1cc2c(cc1OC)C(CC(=O)NC1CCCCC1)CC2` (centres undefined), the UI in [20] and in [1] was 0 throughout. Further, the inhibition in vivo at 100 mg/kg in data set [16] was determined as 6.84 g; in [17] it was 33.3%; in data set [18], 31.8%; in [19] it was 29%; in data set [9] it was 44.7%; in data set [10], 53.3%. In addition, the inhibition in vivo at 100 mg/kg in data set [11] was 48.1%; in data set [12] it was 50%; in [13], 49.3%; in [14] it was 50%; in data set [15], 56%. Also, the Activity in data set [2] is 0.43 °C; in [3], 0.45 °C; in data set [4] it was 0.51 °C; in data set [5] it was 0.05 °C; in data set [6] it was -1.26 °C; in data set [7], -0.67 °C. In addition, the results for the Activity in data set [8] and in data set [22] were -0.33 °C and “Non-toxic”, respectively. In [21], the ED30 was determined as 20 mg/kg.
Turning to `CCCCCCNC(=O)CC1CCc2cc(OC)c(OC)cc21` (centres undefined), the “inhibition (INH)” value was 43.08% in [23]; 36.58% in data set [24]; 52.38% in [25]; 38.6% in [26]; 40.42% in data set [27]; 45.45% in data set [28]. The UI in data set [20] and in [1] was 0 throughout. In addition, the inhibition in vivo at 100 mg/kg in data set [16] came out at 7.64 g; in [17] it was 39.4%; in data set [18], 28.8%; in [19], 31.2%; in data set [9], 82.2%; in data set [10], 43.3%. Besides, the inhibition in vivo at 100 mg/kg in [11] was 39.8%; in data set [12] it was 39.1%; in data set [13], 40.6%; in [14], 46.9%; in data set [15] it was 31%. Further, the Activity is 0.54 °C in [2]; 0.53 °C in [3]; 0.38 °C in data set [4]; 0.11 °C in data set [5]; -0.94 °C in data set [6]; -0.23 °C in [7]. Further, the Activity was -0.56 °C in data set [8] and “Non-toxic” in data set [22]. Further, in data set [21], the ED30 came out at 24 mg/kg.
